Measurements as given in publication PMC3861362 (Clinical Pharmacology : Advances and Applications, 2013).
“Also recorded” adds a separate entry of the source. Like-named read-outs stand apart in the source and are kept apart here.

Assays:
[1] = format: in vivo, human (healthy Chinese subjects); details: for CL renal: plasma and urine, CLR
[2] = target: bovine factor Xa (Bos taurus, UniProt P00743); test: Plasma anti-Xa activity by chromogenic assay after apixaban dosing; format: in vivo
[3] = format: in vivo, human (healthy Chinese subjects)
Summary of the method: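 Dosing was 10 mg once on day 1, then 10 mg twice daily for 6 d, ending with the morning dose on day 9. Subjects were confined to the facility throughout and monitored for adverse events, with physical examinations, vital signs, ECGs and clinical laboratory tests.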

[4] = cited from earlier work
[5] = tested on: P-glycoprotein; details: cited from earlier work
[6] = tested on: breast cancer resistance protein; details: cited from earlier work
[7] = tested on: CYP3A4; details: minor contribution from other CYP enzymes; cited from earlier work
[8] = multiple doses 10 mg twice daily, one of twelve subjects

Sequence of bovine factor Xa (P00743 234-492 limits assumed): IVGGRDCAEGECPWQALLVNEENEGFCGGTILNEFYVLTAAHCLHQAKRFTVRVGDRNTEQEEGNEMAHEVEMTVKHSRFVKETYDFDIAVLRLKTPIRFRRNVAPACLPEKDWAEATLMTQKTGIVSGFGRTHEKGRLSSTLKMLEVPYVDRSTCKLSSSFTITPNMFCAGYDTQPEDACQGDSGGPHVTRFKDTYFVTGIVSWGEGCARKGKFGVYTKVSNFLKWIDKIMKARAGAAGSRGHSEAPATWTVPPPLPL
Sequence of bovine factor Xa (P00743 41-180 partner limits assumed): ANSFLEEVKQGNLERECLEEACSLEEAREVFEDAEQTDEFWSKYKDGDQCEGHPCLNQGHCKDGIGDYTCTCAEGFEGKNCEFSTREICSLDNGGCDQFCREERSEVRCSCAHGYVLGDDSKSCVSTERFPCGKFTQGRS

COc1ccc(-n2nc(C(N)=O)c3c2C(=O)N(c2ccc(N4CCCCC4=O)cc2)CC3)cc1 [apixaban]
CL renal ([1]; human, oral, 10 mg, Mean (SD), multiple doses 10 mg twice daily, day 9, n=12): 20 mL/min | CL renal ([1]; human, po, 10 mg, Mean (SD), single 10 mg oral dose, day 1, n=12): 19.5 mL/min | Tmax ([1]; human, plasma, oral, 10 mg, Tmax, Median (min, max), multiple doses 10 mg twice daily, day 9, n=12): 3.5 h | half-life ([1]; human, plasma, oral, 10 mg, t½, Mean (SD), multiple doses 10 mg twice daily, day 9, n=12): 10.8 h | AUC(0-inf) ([1]; human, plasma, po, 10 mg): 2310 ng·h/mL | AUC(0-t) ([1]; human, plasma, po, 10 mg): 2270 ng·h/mL | Cmax ([1]; human, plasma, po, 10 mg): 234 ng/mL | time at which steady-state conditions were achieved ([1]; multiple doses 10 mg twice daily): by the third day of multiple-dose administration | t½, Mean (SD) ([1]; single 10 mg oral dose, day 1, n=12): 11.4 (3.6) hours | maximum anti-Xa activity, mean (SD) ([2]; day 9, at 3 hours (peak apixaban concentration), 10 mg twice daily, low-molecular-weight heparin units): 5.57 (SD, 1.54) IU/mL | minimum anti-Xa activity, mean (SD) ([2]; day 9, at 12 hours (trough apixaban concentration), 10 mg twice daily, low-molecular-weight heparin units): 1.94 (SD, 0.54) IU/mL | relationship between anti-Xa activity and plasma apixaban concentration ([2]; single and multiple doses): appears to be linear; also recorded: direct linear relationship | severity of adverse events after multiple-dose administration ([3]; 10 mg twice daily): mild | overall safety and tolerability ([3]; healthy Chinese subjects, 10 mg single and twice-daily doses): safe and well tolerated | subjects with elevated alanine aminotransferase (ALT) [3, 8]: 8% | subjects with microscopic hematuria [3, 8]: 8% | subjects with positive fecal blood [3, 8]: 8% | adverse events after single dose ([3]; single-dose apixaban 10 mg): No adverse events | changes in vital signs, physical examinations, or ECGs ([3]; whole study): No clinically significant changes | deaths, serious adverse events, discontinuations, bleeding-related adverse events ([3]; whole study, 10 mg single and twice-daily doses, n=12): no bleeding-related adverse events reported; also recorded: no deaths, other serious adverse events, adverse events leading to discontinuation, or clinically significant bleeding-related adverse events | CLR ([4]; Japanese and non-Asian subjects, ref previous studies): 0.49 to 1.07 L/h | oral bioavailability [4]: ~ 50% | share of total clearance via the kidneys [4]: 27% | mean elimination t½ ([4]; healthy Western subjects): approximately 12 hours | share of dose undergoing oxidative metabolism ([4]; oral administration): ~ 25% | time to Cmax after oral administration ([4]; oral administration): ~ 3 hours | time to Cmax ([4]; white and Japanese subjects): 2 to 4 h | P-glycoprotein substrate [5]: substrate | breast cancer resistance protein substrate [6]: substrate | enzyme mediating oxidative metabolism [7]: primarily mediated via CYP3A4
